Assay results published in ChEMBL document CHEMBL5120972, “Small-Molecule Inhibitors of the MLL1 CXXC Domain, an Epigenetic Reader of DNA Methylation” (ACS Med Chem Lett, 2022).

What was measured:
[1] = molecular target: T1, Lysine-specific demethylase 2B (Homo sapiens, UniProt Q8NHM5); assay: Inhibition of GST-tagged human KDM2B (604 to 660 residues) expressed in Escherichia coli BL21 cells incubated for 30 mins by fluorescence polarization assay
T1 sequence (Q8NHM5 whole entry): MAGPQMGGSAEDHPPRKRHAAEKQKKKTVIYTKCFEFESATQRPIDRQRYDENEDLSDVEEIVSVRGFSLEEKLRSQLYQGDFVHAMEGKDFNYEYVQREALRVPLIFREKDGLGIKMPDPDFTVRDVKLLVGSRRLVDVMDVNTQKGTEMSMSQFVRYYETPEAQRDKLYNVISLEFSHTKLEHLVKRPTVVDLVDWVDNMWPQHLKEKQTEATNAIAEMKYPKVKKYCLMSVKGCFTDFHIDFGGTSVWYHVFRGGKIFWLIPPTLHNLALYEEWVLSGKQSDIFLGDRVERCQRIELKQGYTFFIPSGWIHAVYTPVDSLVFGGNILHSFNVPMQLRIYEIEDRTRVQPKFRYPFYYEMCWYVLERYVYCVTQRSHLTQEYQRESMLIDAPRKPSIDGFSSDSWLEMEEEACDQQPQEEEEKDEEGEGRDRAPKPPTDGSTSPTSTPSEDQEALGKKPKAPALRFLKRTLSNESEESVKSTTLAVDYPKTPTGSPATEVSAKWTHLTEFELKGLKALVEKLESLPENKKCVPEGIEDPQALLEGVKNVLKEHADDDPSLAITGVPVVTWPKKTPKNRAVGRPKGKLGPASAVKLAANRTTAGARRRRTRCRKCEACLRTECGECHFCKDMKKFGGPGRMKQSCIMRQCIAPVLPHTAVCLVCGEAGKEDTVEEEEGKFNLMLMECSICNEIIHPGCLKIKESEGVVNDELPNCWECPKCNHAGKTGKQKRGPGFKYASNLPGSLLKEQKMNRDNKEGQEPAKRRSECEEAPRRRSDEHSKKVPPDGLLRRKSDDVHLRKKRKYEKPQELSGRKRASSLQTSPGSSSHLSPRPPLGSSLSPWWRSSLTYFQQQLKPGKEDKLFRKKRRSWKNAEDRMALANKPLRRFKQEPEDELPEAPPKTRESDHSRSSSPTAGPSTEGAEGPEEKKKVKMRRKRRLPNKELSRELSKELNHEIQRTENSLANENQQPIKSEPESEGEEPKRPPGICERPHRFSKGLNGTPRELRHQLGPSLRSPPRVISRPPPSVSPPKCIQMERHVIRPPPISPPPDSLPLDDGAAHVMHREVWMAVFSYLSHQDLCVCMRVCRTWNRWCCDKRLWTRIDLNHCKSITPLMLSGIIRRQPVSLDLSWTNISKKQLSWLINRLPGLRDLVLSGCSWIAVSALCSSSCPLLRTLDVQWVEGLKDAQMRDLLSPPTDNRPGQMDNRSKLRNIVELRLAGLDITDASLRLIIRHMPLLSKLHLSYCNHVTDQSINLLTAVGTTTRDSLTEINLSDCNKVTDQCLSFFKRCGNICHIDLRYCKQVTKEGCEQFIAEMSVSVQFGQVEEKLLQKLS
Method in brief: (§1)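 Competition fluorescence polarization assay. CXXC domain protein is held at 2× its own KD. All domains are expressed and purified by the same method. Standard deviations come from three separate measurements.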

[2] = Inhibition of GST-tagged human MLL1 Cys1188Ala mutant (1147 to 1203 residues) expressed in Escherichia coli BL21 cells incubated for 30 mins by fluorescence polarization assay
[3] = molecular target: T2, CXXC-type zinc finger protein 4 (Homo sapiens, UniProt Q9H2H0); assay: Inhibition of GST-tagged human IDAX (130 to 181 residues) expressed in Escherichia coli BL21 cells incubated for 30 mins by fluorescence polarization assay; method in brief: as §1
T2 sequence (Q9H2H0 whole entry): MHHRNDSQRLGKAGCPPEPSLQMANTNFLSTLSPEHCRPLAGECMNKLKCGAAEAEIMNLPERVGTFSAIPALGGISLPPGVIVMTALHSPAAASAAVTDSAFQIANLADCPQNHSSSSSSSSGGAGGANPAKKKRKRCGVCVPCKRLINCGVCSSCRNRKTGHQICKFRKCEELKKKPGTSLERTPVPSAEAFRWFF

Row | Structure (SMILES) | IC50 [1] | IC50 [2] | IC50 [3]
1 | C=CC(=O)N1CCC(C(=O)O)(c2ccc(OC)cc2)CC1 | 53 µM | 51 µM | 35 µM
2 | C=CC(=O)N1CCC(c2ccc(OC)cc2)(c2nnn[nH]2)CC1 | 32 µM | 59 µM | 8.3 µM
3 | C=CC(=O)N1CCC(C(=O)O)(c2ccc(OCC)cc2)CC1 | 3.6 µM | 15.4 µM | 1.2 µM
4 | C=CC(=O)N1CCC(C(=O)O)(c2ccc(Cl)cc2)CC1 | 53 µM | 108 µM | 33 µM
5 | C=CC(=O)N1CCC(C(=O)O)(c2ccccc2)CC1 | 6.4 µM | 3.6 µM | 4 µM
6 | C=CC(=O)N1CCC(C(=O)NS(=O)(=O)c2ccccc2)(c2ccccc2)CC1 | 35 µM | 52 µM | 23 µM
7 | C=CC(=O)N1CCC(c2ccccc2)(c2nnn[nH]2)CC1 | 8.3 µM | 20 µM | 2.4 µM
8 | C=CC(=O)N1CCC(c2ccc(OCC)cc2)(c2nnn[nH]2)CC1 | 30 µM | 104 µM | 8.9 µM
9 | C=CC(=O)N1CCC(c2cccc(OCC)c2)(c2nnn[nH]2)CC1 | 9.4 µM | 43 µM | 2.2 µM
